Results reported in PubChem BioAssay.
Results filed as inconclusive are left out.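 The calls were made as follows, unless noted: active = viability increase at or above a cutoff of the median across tested compounds plus 3 SD (cut at about 8.5% in these data, passing the limit was not always enough); inconclusive = some gains above the cutoff, reason not given; inactive = the rest.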

Legend:
[1] = OD615 S. cerevisiae growth inhibition, permissive medium, pilot counter-assay, permissive growth control for S. cerevisiae lifespan shortening project (AID 705;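 active = growth inhibition above 25% in both replicates, a cutoff set 3 SD above the mean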); conditions: OD615, 24 h, at 10 µM, stronger effect = higher value
Summary of the method: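 Timing: 24 h exposure, 30 °C / Material: Saccharomyces cerevisiae strain carrying genetically modified DeaD replicative-lifespan system / Signal: OD at 615 nm / Compound: 10 µM single dose, 0.25% DMSO / Medium: SC raffinose/galactose permissive medium / Evaluation: reduction in yeast growth (OD615)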

[2] = Restrictive medium S. cerevisiae growth inhibition, OD615, pilot screen of yeast lifespan reduction project, restrictive growth control (AID 706;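 active = growth inhibition above a set limit, 3 SD over mean compound inhibition, in both replicates, cut at about 43% in these data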;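 also: modified DeaD lifespan yeast strain shifted to restrictive glucose medium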); conditions: OD615, 48 h, at 10 µM, stronger effect = higher value
Summary of the method: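 System: Engineered S. cerevisiae DeaD strain | Detection: OD615 | Buffer or medium: CSMM-D glucose medium | Doses: 10 µM compound, 0.25% DMSO | Timing: 4 h pre-growth plus 48 h compound exposure, 30 °C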

[3] = viability gain of MRP-1-high H69AR cells under doxorubicin, pilot screen, MRP-1 activator project, CellTiter-Glo, duplicate (AID 807); conditions: H69AR viability with doxorubicin, CellTiter-Glo luminescence; at 10 µM; stronger effect = higher value;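 also: compound pretreatment 18-22 h then 72 h combined with doxorubicin; 0% = doxorubicin alone and 100% = vehicle without doxorubicin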
[4] = growth suppression of beta-catenin knockout HCT116, pilot screen, human colon tumor cells (AID 823;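 active = cell viability at or below a set limit in both duplicate runs, the limit being the all-compound median minus 4 SD, cut at about 23% in these data, passing the limit was not always enough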;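 also: 0% = wells killed by 20 µM Hyamine and 100% = untreated DMSO cell wells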); conditions: CellTiter-Glo, 60 h, at 10 µM, stronger effect = lower value
[5] = growth suppression of PTEN-deleted HCT116, pilot screen, cell-based, HCT116 clonal line, CellTiter-Glo (AID 824;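 active = viability at or below 27.92% in each of two runs, the all-compound median minus 4 SD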;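 also: 0% = 20 µM Hyamine control and 100% = vehicle cell control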); conditions: 60 h, at 10 µM, stronger effect = lower value
[6] = inhibitors of the yeast RAM network, pilot screen, dse1pr::URA3 reporter, 5-FOA selection (AID 869;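 active = inhibition over a set limit, the all-compound mean plus 3 SD, in both replicate runs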;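 also: 0% = DMSO wells with no growth and 100% = 10 µM 1-NA-PP1 with full growth; RAM network block rescues cells from 5-FOA so hits raise OD615 growth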); conditions: S. cerevisiae dse1pr::URA3 5-FOA growth, OD615, 2 d; at 10 µM; stronger effect = higher value; strain carries analog-sensitive mutant Cbk1 kinase
[7] = RAM signaling pathway blockade in yeast – S. cerevisiae, Pdr1DBD-CYC8 efflux-inhibited sensitized strain, primary screen (AID 1298;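 active = RAM network inhibition above 8.4% in each of two replicates, 3 SD over the compound average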;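 also: 0% = DMSO untreated cells without growth and 100% = 10 µM 1-NA-PP1 full growth; higher means more yeast growth rescued from 5-FOA killing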); conditions: S. cerevisiae cbk1-as DSE1-URA3 strain, 5-FOA growth OD615, 2 d; at 50 µM; stronger effect = higher value

Cc1ccc(Cn2ccc(NC(=O)c3cc(C(C)C)on3)n2)cc1
inactive: growth inhibition [1] -13.5% | growth inhibition [2] 5.14% | viability increase [3] 0.94% | viability [4] 97.1% | viability [5] 95.1% | inhibition [6] 1.97% | RAM network inhibition [7] 4.18%

CCn1c2ccccc2c2nnc(SCC(=O)c3ccccc3)nc21
inactive: growth inhibition [1] -1.37% | growth inhibition [2] 13.5% | viability increase [3] -2.35% | viability [4] 94.8% | viability [5] 90.7% | inhibition [6] 2.33% | RAM network inhibition [7] 6.1%

Cc1ccc2c(c1)C(c1ccccc1)N(C(=O)c1ccc(Br)o1)CC(=O)N2 (configuration not stated)
inactive: growth inhibition [1] -8.12% | growth inhibition [2] -8.66% | viability increase [3] -3.95% | viability [4] 76.4% | viability [5] 77.9% | inhibition [6] -0.275% | RAM network inhibition [7] 2.72%

COCCNC(=O)c1cc2c(=O)n3cccc(C)c3nc2n1C
inactive: growth inhibition [1] -9.01% | growth inhibition [2] -20.7% | viability increase [3] -5.8% | viability [4] 34.3% | viability [5] 33.9% | inhibition [6] 1.85% | RAM network inhibition [7] 3.01%

Cc1ccc(N2C(=O)c3ccc(C(=O)N4CCN(c5ccccc5F)CC4)cc3C2=O)cc1
inactive: growth inhibition [1] -4.5% | growth inhibition [2] -2.21% | viability increase [3] -1.97% | viability [4] 90.5% | viability [5] 90% | inhibition [6] 1.33% | RAM network inhibition [7] 4.71%

O=C(O)CCCC(=O)Nc1c(F)c(F)c(F)c(F)c1F
inactive: growth inhibition [1] -5.5% | growth inhibition [2] -6.27% | viability increase [3] -1.85% | viability [4] 90.4% | viability [5] 94.4% | inhibition [6] 0.175% | RAM network inhibition [7] -0.87%

CCCC(=O)C1=C(O)C(C(=O)OC)C(C)(C)CC1=Nc1ccccc1 (configuration not stated)
inactive: growth inhibition [1] -12.6% | growth inhibition [2] -6.79% | viability increase [3] -0.91% | viability [4] 91.2% | viability [5] 88.6% | inhibition [6] 0.685% | RAM network inhibition [7] 2.75%

CN(C)c1ccc(S(=O)(=O)c2ccc(Cl)cc2)cc1
inactive: growth inhibition [1] 2.13% | growth inhibition [2] 16.1% | viability increase [3] -1.11% | viability [4] 103% | viability [5] 100% | inhibition [6] 1.79% | RAM network inhibition [7] 5.79%

CCOC(=O)c1cnc2c(Cl)cc(Cl)cc2c1NCCOCCO
inactive: growth inhibition [1] 1.23% | growth inhibition [2] -11.6% | viability increase [3] -5.62% | viability [4] 81.8% | viability [5] 74.4% | inhibition [6] -0.09% | RAM network inhibition [7] 2.56%

CC(=O)NCCc1ccc(S(=O)(=O)N2CCCC2)cc1
inactive: growth inhibition [1] -6.14% | growth inhibition [2] 1.21% | viability increase [3] 0.04% | viability [4] 96.2% | viability [5] 96% | inhibition [6] 3.39% | RAM network inhibition [7] 3.82%

CNC(=O)c1ccc2snnc2c1
inactive: growth inhibition [1] -8.38% | growth inhibition [2] 5.12% | viability increase [3] -1.54% | viability [4] 107% | viability [5] 97.9% | inhibition [6] 0.52% | RAM network inhibition [7] -0.47%

CC1CCN(C(=O)CSc2nnc(-c3ccco3)o2)CC1
inactive: growth inhibition [1] 0.09% | growth inhibition [2] 6.93% | viability increase [3] 0.32% | viability [4] 106% | viability [5] 102% | inhibition [6] 2.54% | RAM network inhibition [7] 1.64%

O=C(NCc1ccc(Cl)cc1)C1CCCN(S(=O)(=O)c2cnc[nH]2)C1 (configuration not stated)
inactive: growth inhibition [1] 1.47% | growth inhibition [2] -8.94% | viability increase [3] 1.36% | viability [4] 106% | viability [5] 92.4% | inhibition [6] 2.04% | RAM network inhibition [7] 1.09%

CCN1CCN(C(c2cccs2)C(C)NC(=O)c2cccc(OC)c2)CC1 (configuration not stated)
inactive: growth inhibition [1] -2.49% | growth inhibition [2] -14.8% | viability increase [3] -2.25% | viability [4] 103% | viability [5] 89.7% | inhibition [6] -0.09% | RAM network inhibition [7] -0.01%

Cc1csc(C(C#N)C(=O)c2cc3ccccc3o2)n1 (configuration not stated)
inactive: growth inhibition [1] -21.6% | growth inhibition [2] -8.8% | viability increase [3] -0.75% | viability [4] 93.7% | viability [5] 85.3% | inhibition [6] 2.67% | RAM network inhibition [7] 0.32%

O=c1cc(N2CCN(c3ccccc3)CC2)[nH]c(=O)n1Cc1ccc(F)cc1
inactive: growth inhibition [1] 6.47% | growth inhibition [2] -4.22% | viability increase [3] 0.72% | viability [4] 89.6% | viability [5] 80.9% | inhibition [6] 2.68% | RAM network inhibition [7] 3.61%

COc1cc(NC(=O)C2CCCN2S(=O)(=O)c2ccc3c(c2)CCC(=O)N3)cc(OC)c1 (configuration not stated)
inactive: growth inhibition [1] -15.3% | growth inhibition [2] -5.1% | viability increase [3] -1.09% | viability [4] 97.7% | viability [5] 105% | inhibition [6] 1.09% | RAM network inhibition [7] 1.33%

COC(=O)c1oc2ccc(Br)cc2c1NC(=O)CCCN1C(=O)c2ccccc2C1=O
inactive: growth inhibition [1] -10.3% | growth inhibition [2] -14.3% | viability increase [3] 0.98% | viability [4] 97.7% | viability [5] 98.5% | inhibition [6] 2.69% | RAM network inhibition [7] 7.77%

CCCCNC(=O)c1ccc2c(c1)N(CC)C(=O)c1ccccc1S2(=O)=O
inactive: growth inhibition [1] -1.9% | growth inhibition [2] -1.83% | viability increase [3] 0.81% | viability [4] 93.8% | viability [5] 87.3% | inhibition [6] 0.255% | RAM network inhibition [7] -2.03%

O=C(NCc1ccco1)N1c2ccccc2Sc2ccccc21
inactive: growth inhibition [1] -12.9% | growth inhibition [2] -8.64% | viability increase [3] -4.68% | viability [4] 88% | viability [5] 91.6% | inhibition [6] 0.805% | RAM network inhibition [7] 4.32%

Cc1cc(C)c(NC(=O)c2ccc(S(=O)(=O)N3CCOCC3)cc2)c(C)c1
inactive: growth inhibition [1] -9.41% | growth inhibition [2] -8.03% | viability increase [3] -2.1% | viability [4] 101% | viability [5] 98.1% | inhibition [6] 0.57% | RAM network inhibition [7] 0.69%

O=C(CCCCn1c(=O)[nH]c2ccccc2c1=O)NCCc1c[nH]c2ccccc12
inactive: growth inhibition [1] -16.7% | growth inhibition [2] -25.8% | viability increase [3] -4.05% | viability [4] 93.5% | viability [5] 93.7% | inhibition [6] 0.945% | RAM network inhibition [7] 4.06%

Cc1nc(CCNC(=O)COc2ccccc2)cs1
inactive: growth inhibition [1] -11% | growth inhibition [2] -3.25% | viability increase [3] -0.26% | viability [4] 103% | viability [5] 96.5% | inhibition [6] 1.14% | RAM network inhibition [7] 7.03%

COc1ccc(N2CCN(C(=O)C34CCC(C)(C(=O)C3)C4(C)C)CC2)cc1 (configuration not stated)
inactive: growth inhibition [1] -1.5% | growth inhibition [2] 0.815% | viability increase [3] -0.51% | viability [4] 88% | viability [5] 91.8% | inhibition [6] 1.86% | RAM network inhibition [7] -0.21%

COC(=O)c1cc(COc2ccc3c4c(c(=O)oc3c2)CCCC4)c(C)o1
inactive: growth inhibition [1] 2.28% | growth inhibition [2] 5.14% | viability increase [3] -0.68% | viability [4] 103% | viability [5] 100% | inhibition [6] 0.985% | RAM network inhibition [7] 3.78%

O=C(NC1CCCc2ccccc21)c1cccnc1 (configuration not stated)
inactive: growth inhibition [1] -4.71% | growth inhibition [2] -1.41% | viability increase [3] -1.04% | viability [4] 91.4% | viability [5] 93% | inhibition [6] 1.98% | RAM network inhibition [7] 0.22%

CCOC(=O)c1ccccc1NC(=O)C1COc2ccccc2O1 (configuration not stated)
inactive: growth inhibition [1] -25.8% | growth inhibition [2] -30.7% | viability increase [3] 4.16% | viability [4] 83.2% | viability [5] 87.8% | inhibition [6] 1.09% | RAM network inhibition [7] 4.22%

CCOc1ccc(-c2nnc3n2N=C(c2ccc(OC)cc2)CS3)cc1
inactive: growth inhibition [1] -2.4% | growth inhibition [2] -3.84% | viability increase [3] -5.29% | viability [4] 84% | viability [5] 82% | inhibition [6] 1.72% | RAM network inhibition [7] 5.3%

COc1ccc(-c2[nH]c(-c3ccc(F)cc3)nc2SCC(=O)NCc2ccco2)cc1OC
inactive: growth inhibition [1] -4.83% | growth inhibition [2] 12.4% | viability increase [3] -2.49% | viability [4] 96.9% | viability [5] 92.9% | inhibition [6] 0.93% | RAM network inhibition [7] 4.24%

O=C(c1cnn(-c2ccccc2)c1-n1cccc1)N1CCN(C2CCCCC2)CC1
inactive: growth inhibition [1] -1.61% | growth inhibition [2] 5.93% | viability increase [3] -3.1% | viability [4] 94% | viability [5] 93.4% | inhibition [6] 1.35% | RAM network inhibition [7] 2.87%

COc1cc(C2C(C#N)=C(C)NC3=C2C(=O)CC(C)(C)C3)ccc1OCCO (configuration not stated)
inactive: growth inhibition [1] -9.96% | growth inhibition [2] -14.6% | viability increase [3] -0.94% | viability [4] 97.8% | viability [5] 104% | inhibition [6] 1.43% | RAM network inhibition [7] 3.55%

COc1ccc(-c2cc(C(F)(F)F)n3nc(C)cc3n2)cc1
inactive: growth inhibition [1] -16.1% | growth inhibition [2] -2.2% | viability increase [3] 0.18% | viability [4] 96.2% | viability [5] 87% | inhibition [6] 2% | RAM network inhibition [7] -0.06%

Cc1nc2ccc(S(=O)(=O)NC(C(=O)N3CCn4c3nc3ccccc34)C(C)C)cc2s1 (configuration not stated)
inactive: growth inhibition [1] 0.9% | growth inhibition [2] 8.13% | viability increase [3] -1.67% | viability [4] 102% | viability [5] 97.2% | inhibition [6] 1.02% | RAM network inhibition [7] 5.83%

Cc1cc(C)nc(SCC(=O)OCN2C(=O)c3ccccc3C2=O)n1
inactive: growth inhibition [1] -19.7% | growth inhibition [2] -18.3% | viability increase [3] -1.63% | viability [4] 91.6% | viability [5] 91.6% | inhibition [6] 0.15% | RAM network inhibition [7] 3.15%

c1cn2c(NC3CCCC3)c(-c3ccc(N4CCOCC4)cc3)nc2cn1
inactive: growth inhibition [1] -2.94% | growth inhibition [2] 7.59% | viability increase [3] -4.3% | viability [4] 88.8% | viability [5] 77.8% | inhibition [6] 1.78% | RAM network inhibition [7] 3.25%

CC1CCCCN1C(=O)c1ccc(S(=O)(=O)N2CCCCC2C)cc1 (configuration not stated)
inactive: growth inhibition [1] -5.29% | growth inhibition [2] -15.2% | viability increase [3] -2.45% | viability [4] 96.7% | viability [5] 95.6% | inhibition [6] 1.99% | RAM network inhibition [7] 2.28%
